Source: PubChem BioAssay
This is a sample that favours compounds with a hit; in the whole collection about 2.1% have one here.
Hck Nef HTS: inhibitors of human Hck kinase activated by Nef | P08631 | Recombinant Hck-YEEI plus Nef, Z-Lyte FRET kinase assay | inhibition, % at 20 µM | actives 0.68% (n = 220,000) | AID 463187;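 active means Hck-Nef kinase inhibition above about 50%, limit read from the data; inactive means inhibition below that limit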;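 further: 0% = DMSO with Hck plus Nef and 100% = Hck alone without Nef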
pCIP destab: compounds decreasing mouse p/CIP protein stability | Q05BA5 | F442A p/CIP-EGFP cells, EGFP fluorescence, 16 h | decrease of EGFP signal, % at 10 µM | actives 0.01% (n = 290,000) | AID 1984;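 active means EGFP signal decrease of at least 30% at 10 µM or well 3 SD below plate mean, unless failing retest; inactive means the rest, including hits failing retest or dose response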
RanGTP-Impb inh: inhibitors of RanGTP-importin-beta interaction, primary screen, biochemical, FRET, CFP-Ran, YFP-importin-beta, homogeneous; inhibition, % (test concentration not listed); actives 1.1% (n = 300,000); AID 2216; cell-free CFP-Ran/YFP-importin-beta FRET ratio;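 active means more than half of the replicate wells show a fall in the fluorescence ratio signal beyond about 16%, limit read from the data, passing the limit was not always enough; inconclusive means exactly half of the replicate wells pass the set limit; inactive means fewer than half of replicates pass the limit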;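 further: 0% = DMSO wells and 100% = Ran loaded with GDP instead of GTP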
Runt-CBFb FRET: inhibitors of human RUNX1 Runt domain binding to CBFb | actives 0.46% (n = 220,000) | Q01196+Q13951 | AID 1496 | Cerulean-Runt/Venus-CBFb FRET ratio 530/480, 1 h | inhibition, % at 20 µM;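 active means inhibition over about 50% at 20 µM in the single-dose screen, limit read from the data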;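 further: 0% = DMSO wells and 100% = excess unlabeled CBFb competitor control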
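Measured by: fluorescence energy transfer, 422 nm excitation, 530/480 nm emission; Assay system: Cerulean-Runt domain; Medium: Tris pH 7.5 buffer with BSA; Measure: loss of energy transfer signal; Controls: 5 µM unlabeled CBFb as full-inhibition high control; Incubation: protein complex preformed 1 h, compound exposure 1 h, room temperature, dark.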
DSG3 Ab inh: human desmoglein-3 autoantibody binding inhibition; DSG3-coupled beads, scFv-anti-DSG3-GFP binding, flow cytometry; stronger effect = lower value; binding (percent of control), % at 10 µM; AID 588358; P32926; actives 0.48% (n = 310,000);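 active means binding more than 3 SD below its plate's average and above zero; inconclusive means below that plate limit but binding exactly zero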;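 further: hits lower antibody fragment binding to DSG3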
Runt-SMMHC FRET: Runt domain-CBFb-SMMHC interaction inhibition | inhibition, % at 20 µM | actives 0.74% (n = 220,000) | Cerulean-Runt/Venus-CBFb-SMMHC FRET ratio 530/480, 1 h;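 active means mean inhibition across duplicate retests at 20 µM reaching about 50%, limit read from the data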;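 further: 0% = DMSO wells and 100% = wells with excess untagged CBFb-SMMHC; inhibitors lower the FRET ratio by blocking Runt binding to CBFb-SMMHC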
An asterisk follows results filed as active.

COCCn1c(=NC(=O)CCS(=O)(=O)c2ccccc2)sc2cc(C(=O)OC)ccc21 was read as pCIP destab 0 and DSG3 Ab inh -9.8*.
`CCCCc1cc(=O)oc2cc(O)ccc12` gave Hck Nef HTS 115*, pCIP destab 10, RanGTP-Impb inh 4, Runt-CBFb FRET 40, DSG3 Ab inh 89 and Runt-SMMHC FRET 86*.
For COc1ccc(C(C)=O)cc1COc1cc(C)c(Cl)c(C)c1 the results were Hck Nef HTS 13, pCIP destab -1, RanGTP-Impb inh -2, Runt-CBFb FRET -2, DSG3 Ab inh 94 and Runt-SMMHC FRET -2.
Screening CCCCNS(=O)(=O)c1ccc(NC(=O)C(Sc2ccccc2)c2ccccc2)cc1 (configuration not stated) returned Hck Nef HTS 3, pCIP destab -4, RanGTP-Impb inh -4, Runt-CBFb FRET 1, DSG3 Ab inh 98 and Runt-SMMHC FRET -2.
For CCN(Cc1ccccc1)S(=O)(=O)c1ccc(C(=O)N(CCCN(C)C)c2nc3c(C)c(C)ccc3s2)cc1 the results were RanGTP-Impb inh 5 and DSG3 Ab inh 113.
For Cc1cc(NCCCn2ccnc2)n2c(nc3ccccc32)c1C#N the results were Hck Nef HTS 64*, pCIP destab 0, RanGTP-Impb inh 19*, Runt-CBFb FRET 13 and Runt-SMMHC FRET 30.
CCCn1c(C)nc2c(c1=O)c1nc3ccccc3nc1n2-c1ccccc1 was read as DSG3 Ab inh 88*.
O=c1[nH]c(N/N=C\c2ccc(F)cc2)nc2ccccc12 was read as Hck Nef HTS 24, pCIP destab -1, RanGTP-Impb inh 38*, Runt-CBFb FRET 16, DSG3 Ab inh 90 and Runt-SMMHC FRET 19.
`COc1ccc(N2CCN(C(=O)C3CCCN3S(=O)(=O)c3cccc4nsnc34)CC2)cc1` (configuration not stated) gave pCIP destab -9 and RanGTP-Impb inh 0.
CC(OC(=O)/C=C/c1ccc2ccccc2n1)C(=O)NCc1ccccc1 (configuration not stated) was read as RanGTP-Impb inh 0 and DSG3 Ab inh 106.
Screening COc1ccc(NC(=O)CN(C)C(=O)c2cc3c(s2)CCC3)cc1 returned RanGTP-Impb inh 1 and DSG3 Ab inh 93*.
CSCCC(NS(=O)(=O)c1ccccc1F)C(=O)Nc1ccncc1 (configuration not stated) was read as DSG3 Ab inh 104.
For Cc1csc(C(=O)O)c1NC(=O)c1cccc([N+](=O)[O-])c1 the results were Hck Nef HTS -1, pCIP destab -3, RanGTP-Impb inh 2, Runt-CBFb FRET 2, DSG3 Ab inh 43* and Runt-SMMHC FRET -6.
COc1ccc(-c2cc(C(=O)NCc3ccco3)c3ccccc3n2)cc1OC was read as RanGTP-Impb inh -1 and DSG3 Ab inh 116.
For CCOC(=O)c1cc2c(=O)n3ccccc3nc2n(CCCOC)c1=NC(=O)C(C)(C)C the results were Hck Nef HTS 159*, pCIP destab -22, RanGTP-Impb inh 0, Runt-CBFb FRET 56*, DSG3 Ab inh 110 and Runt-SMMHC FRET -21.
For COc1ccc(C(=O)NC(=S)SCC(=O)O)cc1 the results were Hck Nef HTS 25, pCIP destab -5, RanGTP-Impb inh -1, Runt-CBFb FRET 17, DSG3 Ab inh 97 and Runt-SMMHC FRET -4.
Screening COc1ccc(S(=O)(=O)N2CCCOC2CNC(=O)C(=O)NCc2cccnc2)cc1 (configuration not stated) returned pCIP destab -8, RanGTP-Impb inh -5 and DSG3 Ab inh 102.
Screening O=C(CN(C(=O)CCC(=O)Nc1ccccn1)c1ccccc1F)NCc1ccc2c(c1)OCO2 returned pCIP destab 11, RanGTP-Impb inh 6 and DSG3 Ab inh 102.
For CC1CCCCC1NC(=O)COC(=O)c1c2c(nc3ccccc13)/C(=C/c1ccco1)CC2 (configuration not stated) the results were Hck Nef HTS 1, pCIP destab -6, RanGTP-Impb inh -79, Runt-CBFb FRET 13 and DSG3 Ab inh 77*.
For COc1cc(/C=N/Nc2snc(SC)c2C#N)ccc1O the results were Hck Nef HTS 2, pCIP destab -1, RanGTP-Impb inh 10, Runt-CBFb FRET 30, DSG3 Ab inh 98 and Runt-SMMHC FRET 27.
`CCN(CC)CCN1C2=C(C(=O)CC(C)(C)C2)C(c2cccc(F)c2)C2=C1CC(C)(C)CC2=O` gave Hck Nef HTS 37, pCIP destab 4, RanGTP-Impb inh 96*, Runt-CBFb FRET 83*, DSG3 Ab inh 112 and Runt-SMMHC FRET 86*.
`CC1CCN(C(=O)C2CCC(=O)N(Cc3ccc(Cl)cc3)C2)CC1` (configuration not stated) gave pCIP destab 10, RanGTP-Impb inh 2 and DSG3 Ab inh 96.
`CCCn1c(=N)c(S(=O)(=O)c2ccccc2)cc2c(=O)n3cccc(C)c3nc21` gave pCIP destab 0 and RanGTP-Impb inh 145*.
Screening Cc1c(O)ccc2c(CC(=O)N[C@@H](Cc3ccccc3)C(=O)O)cc(=O)oc12 returned pCIP destab 9, RanGTP-Impb inh 68* and DSG3 Ab inh 96.
Screening O=C(O)Cn1nnc(-c2ccc(OCc3ccccc3)cc2)n1 returned RanGTP-Impb inh 2 and DSG3 Ab inh 112.
`COC(=O)CCc1c(C)c(C#N)c2nc3ccccc3n2c1N1CCCC1` gave Hck Nef HTS 4, pCIP destab -2, RanGTP-Impb inh 17*, Runt-CBFb FRET 13, DSG3 Ab inh 107 and Runt-SMMHC FRET 62.
`CC(C(=O)O)n1cc(C#N)c(=O)[nH]c1=O` (configuration not stated) gave DSG3 Ab inh 123.
Screening N#C/C(=C\c1c(N2CCOCC2)nc2ccccn2c1=O)C(=O)NC1CCS(=O)(=O)C1 (configuration not stated) returned Hck Nef HTS 7, pCIP destab -11, RanGTP-Impb inh 3, Runt-CBFb FRET 10, DSG3 Ab inh 103 and Runt-SMMHC FRET 82*.
Cc1ccc(NC(=O)CSc2ccc(C(N)=O)cc2[N+](=O)[O-])cc1C was read as Hck Nef HTS 7, pCIP destab 5, RanGTP-Impb inh -3, Runt-CBFb FRET -2, DSG3 Ab inh 69* and Runt-SMMHC FRET -5.
